Measured values reported in PubChem BioAssay AID623968 (The Scripps Research Institute Molecular Screening Center, 2012).
Active and inactive are the calls of the source.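 Rule for the calls: active = compounds cutting HCV replicon RNA in liver cells with IC50 no higher than 50000 nM; inactive = the rest.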

Tested on: Huh 7.5 HCV Rluc replicon, HCV RNA qRT-PCR, 72 h
Assay: HCV replicon RNA level reduction, late-stage follow-up, orthogonal assay for HCV NS3 helicase inhibitor project, RT-PCR, Huh 7.5 Rluc replicon cells (AID 623968)
How it was run: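 Test system – Huh 7.5 cells carrying an HCV Rluc replicon · Incubation – 72 h compound exposure at 37 °C, 5% CO2 · Signal – One-step TaqMan qRT-PCR of HCV 5'UTR, 1 µg total RNA input · Measure – IC50 from fitted curve of rRNA-normalized HCV RNA versus DMSO · Controls – DMSO vehicle-treated cells as reference sample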

SMILES: Cc1ccc2nc(-c3ccc4nc(-c5ccc(NC(=O)c6cc(C(F)(F)F)cc(C(F)(F)F)c6)cc5)sc4c3)sc2c1S(=O)(=O)O
- IC50: 5 µM

SMILES: Cc1ccc2nc(-c3ccc4nc(-c5ccc(NC(=O)c6cccc(Cl)c6)cc5)sc4c3)sc2c1S(=O)(=O)O
- IC50: > 25 µM (inactive)
